Where only a bound is given, the exact number is not on record here.

The test is described as follows: Cytotoxicity against human U87MG cells after 24 hrs by MTT assay. To be noted: U-87 MG. It is filed as functional, cell-based, U-87MG ATCC. Summed up: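 U87MG human glioblastoma cells were grown in EMEM with 10% FBS and 1% penicillin–streptomycin at 37 °C under humidified 5% CO₂, then seeded at 2 × 10³ cells/well. At about 50% confluence, cells were exposed to compounds at various concentrations (10 mmol/L DMSO stocks; DMSO control) for 24 h. MTT was then added for 3 h at 37 °C, formazan was dissolved in DMSO, and A540 was read. IC50 values are means of three experiments.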
For orientation: Tetrazolium dyes change colour on reduction, which living cells bring about.
Consider `COc1ccccc1C(=O)Nc1cn(-c2ccccc2)nc1-c1ccccc1`, for which the IC50 (in general, the concentration that inhibits the measured activity by half) came to 81 µM.
As for `Cn1cc(NC(=O)CCCCCCCCCCCN)c(-c2ccccn2)n1`, the IC50 was 90 µM.
On to `Cn1cc(NC(=O)CCCCCCCCCCO)c(-c2ccccn2)n1`, for which the IC50 was greater than 150 µM.
In the case of `COc1ccccc1C(=O)Nc1cn(C)nc1-c1ccccn1`, the IC50 came out at 130 µM.
`CCCCCCCCCCCC(=O)Nc1cn(C)nc1-c1ccccn1` yielded an IC50 greater than 150 µM.
In the case of `C[C@H](N)C(=O)Nc1cn(C)nc1-c1ccccn1` it was greater than 150 µM; in that of `Cn1cc(NC(=O)CCCCCCCCCCS)c(-c2ccccn2)n1`, greater than 150 µM; in that of `O=C(CCCCCCCCCCO)Nc1cn(-c2ccccc2)nc1-c1ccccc1`, greater than 150 µM.
Under `Cn1cc(NC(=O)c2ccccc2)c(-c2ccccn2)n1` stands greater than 150 µM; under `CCCCCCCCCCCC(=O)Nc1cn(-c2ccccc2)nc1-c1ccccc1`, 81 µM.
On to `C[C@H](N)C(=O)Nc1cn(-c2ccccc2)nc1-c1ccccc1`, for which the IC50 was greater than 150 µM.
Compound `O=C(CCCCCCCCCCS)Nc1cn(-c2ccccc2)nc1-c1ccccc1` displayed an IC50 of 90 µM.
On to `NCCCCCCCCCCCC(=O)Nc1cn(-c2ccccc2)nc1-c1ccccc1`, for which half-maximal inhibition (IC50) was put at 77 µM.
`O=C(Nc1cn(-c2ccccc2)nc1-c1ccccc1)c1ccccc1` registered an IC50 greater than 150 µM.

The record behind these values is ChEMBL document CHEMBL1157851, “Design and synthesis of novel 3,4-disubstituted pyrazoles for nanomedicine applications against malignant gliomas” (Eur J Med Chem, 2010).
